In article PMC3895945 (Nuclear medicine and biology, 2013):
One block for each molecule: values may come before it.

Columns and labels:
[1] = In vivo metabolism studies of FET prodrugs in Fisher 344 rats; conditions: blood drawn 5 min after intravenous injection
In short: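 Fisher 344 rats received ~37 MBq radiolabeled test compound intravenously. Blood was drawn from the heart 5 min post-injection. 50 μL aliquots were deproteinized with 1 % picric acid and centrifuged at 12,000g. Supernatant was run on C-18 HPLC (CH3CN/0.1 % formic acid), and fractions were gamma-counted. Parent and radio-metabolites were identified by retention time.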

[2] = tested on: 9L tumors; assay: In vivo biodistribution in Fisher rats with 9L glioma tumors; parameters: species or system Fischer 344 rats; conditions: for Tissue distribution Tumor: 9L tumor; for tumor uptake kinetics and retention: biodistribution 30 to 60 min, result in words; for Tumor/Blood / Tumor/Brain / Tumor/Muscle: ratio; for time to maximum uptake in the tumors: biodistribution, 9L tumors
[3] = In vitro metabolism; format: in vitro ADME, human
In short: (§1)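 Radiolabeled test compound (~3 MBq in 50 μL PBS) was added to 1.0 mL preheated blood or a PBS control at 37 °C. Rat blood was freshly drawn from anesthetized Fisher 344 rats into heparin (100 unit/mL); heparinized human blood had been stored at −70 °C. Aliquots taken at 5–120 min were deproteinized with 1 % picric acid and centrifuged. Supernatant was analysed by C-18 radio-HPLC. Percent intact compound versus time was fitted to first-order kinetics.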

[4] = In vitro metabolism; format: in vitro ADME, rat; conditions: for half-life: Fisher 344, rat, fresh heparinized rat whole blood
In short: as §1

[5] = tested on: 9L glioma cells; assay: In vitro uptake studies in 9L cells; format: cell-based; conditions: for uptake in 9L cells: result in words; for uptake relative to that of FET: 9L glioma cells, 5-120 min incubation at 37 °C
In short: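 9L gliosarcoma cells were grown in DMEM with 10 % FBS (37 °C, 5 % CO2) and plated at 2.0 × 10^5 cells/well 24 h ahead. Cells were washed with warm PBS containing Ca2+/Mg2+, then given radiolabeled test compound in PBS (~500,000 cpm/mL/well) at 37 °C for 5, 30, 60 or 120 min. They were washed with ice-cold PBS, lysed in 0.1N NaOH and gamma-counted. Uptake was normalised to protein (modified Lowry) as %uptake/100 μg protein, in triplicate.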

[6] = tested on: 9L tumors; assay: Dynamic small animal PET imaging in rats bearing 9L tumors; format: in vivo, Fisher rats; conditions: for maximum tumor-to-muscle ratio: PET region-of-interest analysis; for maximum tumor-to-muscle ratio / time to maximum tumor uptake: 9L tumors; for time to maximum tumor uptake / tumor uptake kinetics and retention: PET time-activity curves; for tumor uptake kinetics and retention: result in words
[7] = 30 min after intravenous injection
[8] = 60 min after intravenous injection
[9] = 30 min after intravenous injection, listed as FET-Ala([^18F]3)

- metabolized to FET [1]: 66%
- Tissue distribution Tumor [2, 7]: 0.61 ± 0.13 % ID/g
- Tissue distribution Tumor [2, 8]: 0.85 ± 0.09 % ID/g
- Tissue distribution Blood [2, 7]: 0.69 ± 0.03 % ID/g
- Tissue distribution Bone [2, 7]: 0.32 ± 0.01 % ID/g
- Tissue distribution Brain [2, 7]: 0.26 ± 0.01 % ID/g
- Tissue distribution Heart [2, 7]: 0.60 ± 0.03 % ID/g
- Tissue distribution Kidney [2, 7]: 0.70 ± 0.07 % ID/g
- Tissue distribution Liver [2, 7]: 0.64 ± 0.01 % ID/g
- Tissue distribution Lung [2, 7]: 0.55 ± 0.04 % ID/g
- Tissue distribution Muscle [2, 7]: 0.45 ± 0.02 % ID/g
- Tissue distribution Pancreas [2, 7]: 2.54 ± 0.11 % ID/g
- Tissue distribution Skin [2, 7]: 0.48 ± 0.01 % ID/g
- Tissue distribution Spleen [2, 7]: 0.66 ± 0.02 % ID/g
- Tissue distribution Blood [2, 8]: 0.62 ± 0.01 % ID/g
- Tissue distribution Bone [2, 8]: 0.33 ± 0.01 % ID/g
- Tissue distribution Brain [2, 8]: 0.36 ± 0.03 % ID/g
- Tissue distribution Heart [2, 8]: 0.56 ± 0.02 % ID/g
- Tissue distribution Kidney [2, 8]: 0.57 ± 0.05 % ID/g
- Tissue distribution Liver [2, 8]: 0.56 ± 0.01 % ID/g
- Tissue distribution Lung [2, 8]: 0.51 ± 0.01 % ID/g
- Tissue distribution Muscle [2, 8]: 0.49 ± 0.01 % ID/g
- Tissue distribution Pancreas [2, 8]: 2.23 ± 0.51 % ID/g
- Tissue distribution Skin [2, 8]: 0.44 ± 0.01 % ID/g
- Tissue distribution Spleen [2, 8]: 0.65 ± 0.06 % ID/g
- tumor uptake kinetics and retention [2]: slower uptake kinetics
- Tumor/Blood [2, 7]: 0.88 ± 0.19
- Tumor/Brain [2, 7]: 2.35 ± 0.51
- Tumor/Muscle [2, 7]: 1.36 ± 0.30
- Tumor/Blood [2, 8]: 1.37 ± 0.15
- Tumor/Brain [2, 8]: 2.36 ± 0.32
- Tumor/Muscle [2, 8]: 1.73 ± 0.19
- stability in human blood ([3]; human blood, 37 °C): completely stable
- half-life [4]: 77.5 min
- maximum tumor-to-muscle ratio [6]: < 5
- time to maximum tumor uptake [6]: 60 min
- tumor uptake kinetics and retention [6]: slower kinetics
SMILES: CC(=O)N[C@@H](Cc1ccc(OCC[18F])cc1)C(=O)O [AcFET ([^18F]4), N-acetyl O-(2-[^18F]fluoroethyl)-L-tyrosine]
- uptake in 9L cells [5]: negligible uptake
- uptake relative to that of FET [5]: less than 1%

- tumor uptake kinetics and retention [6]: continuously increasing tumor uptake
SMILES: O=C[C@H]([18F])[C@@H](O)[C@H](O)[C@H](O)CO [FDG, 2-[^18F]fluoro-2-deoxy-D-glucose, reference compound]

- maximum tumor-to-muscle ratio [6]: 5
- time to maximum tumor uptake [6]: ≤ 20 min
- tumor uptake kinetics and retention [6]: long retention
SMILES: N[C@@H](Cc1ccc(OCC[18F])cc1)C(=O)O [FET ([^18F]1), O-(2-[^18F]fluoroethyl)-L-tyrosine, reference compound]
- uptake in 9L cells [5]: high uptake

- metabolized to FET [1]: 79%
- Tissue distribution Tumor [2, 7]: 1.18 ± 0.10 % ID/g
- Tissue distribution Tumor [2, 8]: 1.10 ± 0.29 % ID/g
- Tissue distribution Blood [2, 7]: 0.72 ± 0.03 % ID/g
- Tissue distribution Bone [2, 7]: 0.41 ± 0.03 % ID/g
- Tissue distribution Brain [2, 7]: 0.31 ± 0.01 % ID/g
- Tissue distribution Heart [2, 7]: 0.67 ± 0.03 % ID/g
- Tissue distribution Kidney [2, 7]: 0.58 ± 0.02 % ID/g
- Tissue distribution Liver [2, 7]: 0.66 ± 0.02 % ID/g
- Tissue distribution Lung [2, 7]: 0.62 ± 0.02 % ID/g
- Tissue distribution Muscle [2, 7]: 0.54 ± 0.01 % ID/g
- Tissue distribution Pancreas [2, 7]: 3.06 ± 0.38 % ID/g
- Tissue distribution Skin [2, 7]: 0.69 ± 0.20 % ID/g
- Tissue distribution Spleen [2, 7]: 0.74 ± 0.06 % ID/g
- Tissue distribution Blood [2, 8]: 0.72 ± 0.03 % ID/g
- Tissue distribution Bone [2, 8]: 0.46 ± 0.03 % ID/g
- Tissue distribution Brain [2, 8]: 0.38 ± 0.02 % ID/g
- Tissue distribution Heart [2, 8]: 0.66 ± 0.03 % ID/g
- Tissue distribution Kidney [2, 8]: 0.57 ± 0.02 % ID/g
- Tissue distribution Liver [2, 8]: 0.65 ± 0.02 % ID/g
- Tissue distribution Lung [2, 8]: 0.61 ± 0.03 % ID/g
- Tissue distribution Muscle [2, 8]: 0.60 ± 0.03 % ID/g
- Tissue distribution Pancreas [2, 8]: 3.52 ± 0.26 % ID/g
- Tissue distribution Skin [2, 8]: 0.73 ± 0.16 % ID/g
- Tissue distribution Spleen [2, 8]: 0.71 ± 0.03 % ID/g
- tumor uptake kinetics and retention [2]: long retention
- time to maximum uptake in the tumors [2]: ≤ 30 min
- Tumor/Blood [2, 7]: 1.6
- Tumor/Brain [2, 7]: 3.8
- Tumor/Muscle [2, 7]: 2.2
- Tumor/Blood [2, 9]: 1.64 ± 0.15
- Tumor/Brain [2, 9]: 3.81 ± 0.35
- Tumor/Muscle [2, 9]: 2.18 ± 0.19
- Tumor/Blood [2, 8]: 1.53 ± 0.41
- Tumor/Brain [2, 8]: 2.89 ± 0.78
- Tumor/Muscle [2, 8]: 1.83 ± 0.49
- half-life ([3]; human, heparinized human whole blood): 0.8 min
- half-life [4]: 5.8 min
- maximum tumor-to-muscle ratio [6]: 5
- time to maximum tumor uptake [6]: ≤ 20 min
- tumor uptake kinetics and retention [6]: long retention
SMILES: C[C@H](NC(=O)[C@@H](N)Cc1ccc(OCC[18F])cc1)C(=O)O [FET-Ala ([^18F]3), O-(2-[^18F]fluoroethyl)-L-tyrosyl-L-alanine]
- uptake in 9L cells [5]: negligible uptake
- uptake relative to that of FET [5]: less than 1%

- metabolized to FET [1]: 72%
- Tissue distribution Tumor [2, 7]: 0.81 ± 0.30 % ID/g
- Tissue distribution Tumor [2, 8]: 0.56 ± 0.33 % ID/g
- Tissue distribution Blood [2, 7]: 0.72 ± 0.02 % ID/g
- Tissue distribution Bone [2, 7]: 0.41 ± 0.01 % ID/g
- Tissue distribution Brain [2, 7]: 0.33 ± 0.02 % ID/g
- Tissue distribution Heart [2, 7]: 0.67 ± 0.03 % ID/g
- Tissue distribution Kidney [2, 7]: 0.57 ± 0.01 % ID/g
- Tissue distribution Liver [2, 7]: 0.67 ± 0.02 % ID/g
- Tissue distribution Lung [2, 7]: 0.59 ± 0.01 % ID/g
- Tissue distribution Muscle [2, 7]: 0.52 ± 0.04 % ID/g
- Tissue distribution Pancreas [2, 7]: 2.74 ± 0.39 % ID/g
- Tissue distribution Skin [2, 7]: 0.44 ± 0.03 % ID/g
- Tissue distribution Spleen [2, 7]: 0.76 ± 0.05 % ID/g
- Tissue distribution Blood [2, 8]: 0.74 ± 0.06 % ID/g
- Tissue distribution Bone [2, 8]: 0.45 ± 0.04 % ID/g
- Tissue distribution Brain [2, 8]: 0.47 ± 0.06 % ID/g
- Tissue distribution Heart [2, 8]: 0.68 ± 0.05 % ID/g
- Tissue distribution Kidney [2, 8]: 0.57 ± 0.05 % ID/g
- Tissue distribution Liver [2, 8]: 0.66 ± 0.05 % ID/g
- Tissue distribution Lung [2, 8]: 0.62 ± 0.06 % ID/g
- Tissue distribution Muscle [2, 8]: 0.67 ± 0.06 % ID/g
- Tissue distribution Pancreas [2, 8]: 2.92 ± 0.44 % ID/g
- Tissue distribution Skin [2, 8]: 0.46 ± 0.01 % ID/g
- Tissue distribution Spleen [2, 8]: 0.80 ± 0.12 % ID/g
- washout from 9L tumors ([2]; at 60 min (from 30 min)): 31%
- time to maximum uptake in the tumors [2]: ≤ 30 min
- Tumor/Blood [2, 7]: 1.13 ± 0.42
- Tumor/Brain [2, 7]: 2.45 ± 0.92
- Tumor/Muscle [2, 7]: 1.56 ± 0.59
- Tumor/Blood [2, 8]: 0.76 ± 0.45
- Tumor/Brain [2, 8]: 1.19 ± 0.72
- Tumor/Muscle [2, 8]: 0.84 ± 0.50
- t1/2 Human blood ([3]; hydrolysis to FET in human blood at 37 °C, average of two experiments): 22.7 min
- t1/2 Rat blood ([4]; hydrolysis to FET in rat blood at 37 °C, average of two experiments): 17.3 min
- maximum tumor-to-muscle ratio [6]: 5
- time to maximum tumor uptake [6]: ≤ 20 min
- tumor uptake kinetics and retention [6]: washout
SMILES: N[C@@H](Cc1ccc(OCC[18F])cc1)C(=O)NCC(=O)O [FET-Gly ([^18F]2), O-(2-[^18F]fluoroethyl)-L-tyrosyl-L-glycine]
- uptake in 9L cells [5]: negligible uptake
- uptake relative to that of FET [5]: less than 1%
